Sampled rows, rich in hits. Any-hit rate of the full collection: about 4.8%.
HSF1 inhib = HSF1 inhibition; hit rate 0.77% among 300,000; activity change, negative = inhibition, % at 7.5 µM (by protocol); NIH3T3-HGL HSE-luciferase, MG132-induced, luminescence 8 h; stronger effect = lower value;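 active means more than half of replicate wells show activity change below -50%, luminescence cut by over half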;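 further: luciferase reports HSF-1 transcriptional activity via heat shock element; 0% = median of DMSO wells and -100% = zero luminescence signal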
GPR7 antagonist = human neuropeptides B/W receptor 1 antagonism | AID 1861 | GPR7-expressing cells, fluorescence antagonist assay | hit rate 1.1% among 290,000 | P48145 | inhibition, % at 4.4 µM; in the data active means inhibition above about 16%, passing the limit was not always enough;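 further: cells stimulated with the agonist NPW; 0% = agonist with vehicle and 100% = vehicle without agonist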
Target sequence (P48145 whole entry, looked up): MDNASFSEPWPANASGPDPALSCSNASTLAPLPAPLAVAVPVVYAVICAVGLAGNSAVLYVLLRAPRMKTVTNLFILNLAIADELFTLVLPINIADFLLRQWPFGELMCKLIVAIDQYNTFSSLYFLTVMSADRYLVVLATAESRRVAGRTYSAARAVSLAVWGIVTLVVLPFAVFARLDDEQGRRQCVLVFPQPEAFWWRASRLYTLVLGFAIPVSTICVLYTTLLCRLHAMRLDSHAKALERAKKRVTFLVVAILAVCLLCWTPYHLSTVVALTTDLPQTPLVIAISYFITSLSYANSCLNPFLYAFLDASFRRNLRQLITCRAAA
697 NFkB inh = inhibitors of the PMA/ionomycin-induced NF-kB reporter in 697 B cells. 697 B-cell NF-kB luciferase reporter, 16 h. inhibition, % at 4 µM. hit rate 0.33% among 330,000. AID 435022; in the data active means inhibition above about 35%
HSF1 activator = increases HSF-1 driven luciferase reporter signal. NIH3T3-HGL HSF-1 luciferase reporter, MG132, 8 h; 100% = twice DMSO control signal. activation, % at 9 µM. hit rate 1.7% among 300,000;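 active means mean replicate activation of at least 50% with a set share of replicates each reaching 50%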;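 further: 0% = median of the neutral control wells and 100% = twice that signal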
T cruzi inh = blocks replication of Trypanosoma cruzi. T. cruzi beta-gal in NIH3T3, luminescence, 90 h. inhibition, % (no concentration beside the values). hit rate 1.4% among 300,000. AID 1885;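 active means mean inhibition across valid replicates above about 55%, limit read from the data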;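 further: signal also drops with host cell toxicity which is not excluded here; 0% = plate median of DMSO wells and 100% = zero luminescence signal; higher percent means less beta-gal luminescence so fewer parasites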
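System: Mouse NIH/3T3 fibroblasts infected with β-gal-expressing T. cruzi Tulahuen C4 | Quantity: NIH/3T3 cells, 5,000 per well | Reagent: 5000 reporter trypomastigotes per well | Dosing: Compound pinned at 50 nL/well, DMSO | Schedule: 3 h host attachment, then at least 90 h co-culture | Detection: GalScreen luminescence, 60 min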
Jurkat NFkB inh = lowers PMA/ionomycin-induced NF-kB signal in Jurkat cells | PMA/ionomycin-induced NF-kB luciferase reporter, luminescence | inhibition, % at 4 µM | hit rate 0.53% among 330,000 | AID 435003; in the data active means inhibition above about 50%
The depositor's hits bear a star; ? = inconclusive; / = no result given.

SMILES	HSF1 inhib	GPR7 antagonist	697 NFkB inh	HSF1 activator	T cruzi inh	Jurkat NFkB inh
CC(C)CCNC(=O)C1CC2Cn3c(nc4cc(Cl)c(Cl)cc43)C2N1C (stereo not given)	7	/	-2	2	6	6
COc1ccc(-c2nn(-c3ccccc3)cc2C(=O)O)cc1N	-4	-22	-3	-8	-1	4
COc1ccc(/C=C/c2ccc3cccc(O)c3n2)cc1Br	-11	-13	-75	-8	44	-62
CCOC(=O)C(=Cc1ccc(-c2ccsc2C(=O)OC)o1)C(=O)OCC	75	-12	-15	90*	29	-8
O=C(COc1cccnc1[N+](=O)[O-])NCc1ccco1	-13	-6	7	7	3	1
Cc1ccc(C)c(NC(=O)c2cc(-c3cc(C)ccc3O)n[nH]2)c1	48	-1	-60	92*	5	-44
O=C(O)Cc1ccc(C(=O)c2ccccc2)s1	0	8	15	-9	6	-12
C#CCSc1nnc(-c2cccc3ccccc23)o1	41	-7	5	69*	6	-12
CCN1C(=O)/C(=C\N2CCCCCC2)SC1=S	48	-10	-13	67*	7	-6
Oc1ccc(-c2nccc(-c3ccc(Cl)cc3)n2)cc1	10	-6	-18	39	39	-29
Cc1ccc(C(=O)Nc2cccc(Oc3ccccc3)c2)o1	22	5	-44	58*	11	-39
O=C(CSc1nc2ccccc2s1)N1N=C(c2cccs2)CC1c1ccc(F)cc1 (stereo not given)	-5	-11	-2	10	56*	-13
CCOc1ccc2oc(C(=O)NC3CCN(Cc4ccccc4)CC3)c(C)c2c1	-9	-2	7	1	61*	10
COC(=O)c1sc(NC(=O)c2cc3c(s2)CCCC3)nc1C	11	11	-117	32	-14	-89
COc1ccc(/C=C/C(=O)c2cc(Cl)cc(Cl)c2O)c(OC)c1	-10	1	-12	-12	19	10
Cc1cccc(NC(=O)CSc2nnc(CNC(=O)c3ccco3)o2)c1	-8	2	-6	-3	5	0
O=C1N/C(=N\S(=O)(=O)Cc2ccccc2)S/C1=C/c1cc([N+](=O)[O-])ccc1O	1	18*	20	-4	-7	0
COc1ccc(CC2(CO)CCN(CC3=Cc4cc(Cl)ccc4OC3)CC2)cc1	10	5	-17	2	66*	35
CC(=O)NC(=S)Nc1cccc(S(=O)(=O)NC2=NCCC2)c1	-76*	-10	17	-81	-13	6
CCOC(=O)CN1C=C(c2ccc3ccccc3n2)C(C[N+](=O)[O-])c2ccccc21 (stereo not given)	59	-9	-36	94*	/	-41
CC(C)(C)NC(=O)CSc1nc(N)c(-c2ccccc2)c(=O)[nH]1	2	0	-2	-7	-13	1
CC1=C(C(=O)N2CCc3ccccc32)C2(CCC(C)CC2)OC1=O (stereo not given)	/	-5	-10	/	60*	2
CC(=O)Nc1ccc(NC(=O)C(C)OC(=O)CCc2c[nH]c3ccccc23)cc1 (stereo not given)	-1	/	25	1	-2	-3
CCOC(=O)c1sc2nc(C)nc(N3CCCCC3C)c2c1C (stereo not given)	-4	-12	-10	-5	50	16
O=C(COc1ccc(Cl)cc1)NCCN1CCCCC1	-55*	-3	8	-64	0	-11
SMILES	HSF1 inhib	GPR7 antagonist	697 NFkB inh	HSF1 activator	T cruzi inh	Jurkat NFkB inh
COc1ccc(-c2nc3n(c(=O)c2C#N)CCS3)cc1	-7	-13	6	9	-15	-16
COc1ccc(N(CC(=O)NC2CCCCC2)C(=O)c2ccc(C)s2)cc1OC	20	11	1	71*	-5	-9
c1ccc2sc(SCSc3nc4ccccc4s3)nc2c1	9	-10	5	7	-3	-9
Cn1c(CSCc2ccc(Cl)cc2)n[nH]c1=S	2	-4	1	-13	5	3
O=C(CCC(=O)N1CCc2ccccc21)N1CCc2ccccc21	/	-11	/	/	/	/
O=C(COC(=O)CCC(=O)c1ccc(F)cc1)NCCc1ccccc1	/	/	16	/	/	12
Cc1cc(C)c(C(CC(=O)c2cccs2)C(C#N)C#N)c(C)c1 (stereo not given)	85	-9	-33	122*	-26	-65
CC(C)(C)C(=O)NCC12C=CC(O1)C1C(=O)N(c3ccccc3)C(=O)C12 (stereo not given)	184	-11	5	203*	-4	2
O=C(NCC(c1cccnc1)N1CCN(c2ccc(F)cc2)CC1)OCc1ccccc1 (stereo not given)	-7	3	1	12	60*	3
c1ccc2c(-c3nc(-c4ccncc4)no3)cccc2c1	36	-9	-47	78*	40	-51
Oc1ccc(C2C[C@H]3CC[C@@H]2C3)cc1O (stereo not given in full)	80	2	1	90*	14	-22
Cc1ccc(-n2nnnc2CN2CCCCC2)cc1	1	-13	18	8	0	3
COc1ccc([C@@H]2Sc3ccccc3NC(=O)[C@@H]2O)cc1	-4	/	10	-2	-14	5
CC(=O)c1cccc(Nc2cc(C)nc3c(C)cc(C)cc23)c1	-7	-8	-8	-14	56*	4
COC(=O)c1sc(NC(=O)COc2ccccc2C)nc1C	11	-5	5	57*	-21	-36
CCOC(=O)C(=O)/C(C#N)=C/Nc1ccccc1	13	-17	-7	52*	9	5
C=CC[C@H](CC(=O)NCCO)C(=O)N[C@H](COC(=O)[C@@H](CC=C)Cc1ccc(F)cc1)Cc1ccccc1	/	/	-17	/	/	-24
COc1ccccc1N(C)S(=O)(=O)c1ccc(C(=O)NCCc2ccc(F)cc2)cc1	2	0	5	-12	23	3
O=C1N=c2ccccc2=C1c1[nH]c(=S)[nH]c1O	3	-1	-26	36	24	-6
Cc1ccc(O)c(-c2cc(-c3ccccc3F)[nH]n2)c1	135	-10	-64	157*	-10	-47
Cn1c(=O)c2c([nH]c(=S)n2Cc2ccc(Cl)cc2)n(C)c1=O	-1	-5	11	15	-7	9
NCCCC(=O)O	-70*	5	-4	-76	?	16
